IDH1 R132H inh: IDH1 R132H (human) inhibition. O75874. IDH1 R132H reductase, diaphorase/resazurin fluorescence, 60 min. inhibition, % at 10 µM. 70,000 tested, 0.18% active; in the data active = inhibition above about 34%; inconclusive = no clear call, values can overlap the other calls; inactive = below about 11%
Target sequence (O75874 whole entry R132H): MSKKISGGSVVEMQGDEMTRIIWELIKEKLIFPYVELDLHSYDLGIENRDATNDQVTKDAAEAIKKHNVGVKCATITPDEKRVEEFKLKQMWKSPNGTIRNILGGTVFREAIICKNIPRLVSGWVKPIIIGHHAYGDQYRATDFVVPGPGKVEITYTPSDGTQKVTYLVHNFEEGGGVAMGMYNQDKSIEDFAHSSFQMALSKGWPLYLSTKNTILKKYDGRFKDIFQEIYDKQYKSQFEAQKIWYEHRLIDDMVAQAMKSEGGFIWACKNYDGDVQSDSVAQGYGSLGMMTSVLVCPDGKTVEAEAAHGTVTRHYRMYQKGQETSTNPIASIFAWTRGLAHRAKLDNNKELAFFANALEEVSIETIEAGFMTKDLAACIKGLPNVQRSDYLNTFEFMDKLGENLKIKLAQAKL
T cruzi growth-1: T. cruzi proliferation inhibition | T. cruzi beta-gal in NIH3T3, GalScreen luminescence, 90 h | inhibition, % at 8.34 µM | 77,000 tested, 5.9% active;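 active = mean inhibition above about 93%, with at least 55% of replicates each passing it, limit read from the data, passing the limit was not always enough; inconclusive = only one of those two conditions holds; inactive = neither condition holds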
Pf Dd2 inh: blocks growth of Plasmodium falciparum Dd2 parasites; P. falciparum Dd2 growth, SYBR Green, 72 h; hits give low values; activity change, % at 10 µM; 94,000 tested, 2.3% active; in the data active = activity change below about -80%; inconclusive = no clear call, values can overlap the other calls
GASC1 inh: inhibitors of human demethylase GASC-1 KDM4C; Q9H3R0; GST-KDM4C 2-372, H3K9me3 peptide, LANCE TR-FRET; inhibition, % at 12.5 µM; 96,000 tested, 0.15% active;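 active = mean replicate inhibition above about 25%, with at least 55% of replicates also reaching it, limit read from the data, passing the limit was not always enough; inconclusive = only one of those two conditions met; inactive = neither condition met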
Target sequence (Q9H3R0 2-372 limits assumed): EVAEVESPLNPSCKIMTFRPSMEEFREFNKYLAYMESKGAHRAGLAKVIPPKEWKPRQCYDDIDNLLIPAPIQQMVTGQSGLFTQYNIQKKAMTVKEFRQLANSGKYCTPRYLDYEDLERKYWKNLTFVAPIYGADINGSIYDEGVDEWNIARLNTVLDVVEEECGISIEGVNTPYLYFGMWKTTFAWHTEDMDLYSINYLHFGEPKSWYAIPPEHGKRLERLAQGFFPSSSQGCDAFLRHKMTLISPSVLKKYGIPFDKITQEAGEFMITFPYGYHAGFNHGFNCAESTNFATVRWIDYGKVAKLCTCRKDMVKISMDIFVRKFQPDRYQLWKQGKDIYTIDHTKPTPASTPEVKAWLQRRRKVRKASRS
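Compound: one test concentration per compound; Material: GST-GASC-1 enzyme fragment 2-372; Amount: GASC-1 enzyme at 10 nM final in reaction; Also added: H3K9me3 peptide substrate, Fe(II), 2-oxoglutarate; Technique: LANCE TR-FRET; Times: 30 min demethylation and 1 h detection at room temperature.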
T cruzi growth-2: Trypanosoma cruzi proliferation inhibition; inhibition, % at 8.35 µM; T. cruzi beta-gal in NIH3T3, GalScreen luminescence, 90 h; AID 651739; 5,600 tested, 72% active; shares compounds with T cruzi growth-1;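 active = mean replicate inhibition above about 95% and at least 55% of replicates individually reaching it, limit read from the data; inconclusive = only one of the two criteria is met; inactive = neither criterion is met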
T cruzi growth-3: Trypanosoma cruzi proliferation inhibition. shares compounds with T cruzi growth-1. T. cruzi beta-gal in NIH3T3, GalScreen luminescence, 90 h. inhibition, % at 2.09 µM. 5,600 tested, 21% active;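 active = mean inhibition above about 95%, with at least 55% of replicates also reaching it, limit read from the data; inconclusive = meets just one of the two conditions; inactive = meets neither condition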
3T3 cytotox: NIH/3T3 (mouse) viability loss. shares compounds with T cruzi growth-1. NIH/3T3 viability, CellTiter-Glo ATP luminescence, 90 h. cytotoxicity (signal decrease), % at 8.35 µM. 5,600 tested, 14% active. AID 651742;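 active = mean signal decrease across replicates above about 35% based on untreated-well scatter, with enough replicates individually passing, limit read from the data; inconclusive = no rule stated though some were filed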
NIH3T3 tox 2: cytotoxicity in mouse NIH/3T3 fibroblasts | AID 651744 | inhibition, % at 24.9 µM | shares compounds with T cruzi growth-1 | NIH/3T3 viability, CellTiter-Glo ATP luminescence, 90 h | 5,600 tested, 56% active;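 active = mean loss of cell viability signal at or above a set limit, and enough replicates individually reaching it; inconclusive = meets only the mean limit or only the replicate share; inactive = meets neither condition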
Each line names hits and unclear results; the compound was inactive in the other large screens (follow-up assays come after a bar, where shown). Rows were chosen to be rich in hits. Some 5.8% of all compounds tested hit in one or more screens of this group.

COc1cccc(S(=O)(=O)N[C@H]2CC[C@@H](CCNC(=O)Cc3ccncc3)O[C@H]2CO)c1	T cruzi growth-1 106 | T cruzi growth-2 inactive | T cruzi growth-3 inactive | 3T3 cytotox inactive | NIH3T3 tox 2 inactive
C[C@H](CO)N1C[C@H](C)[C@H](CN(C)C(=O)Nc2ccc(F)cc2)OCCCC[C@H](C)Oc2ccc(NC(=O)Nc3ccc4c(c3)OCO4)cc2C1=O	none
C[C@@H]1CN([C@H](C)CO)C(=O)c2cc(NC(=O)C3CCCCC3)ccc2O[C@@H](C)CCCCO[C@H]1CN(C)Cc1ccc(C(F)(F)F)cc1	T cruzi growth-1 inconclusive, Pf Dd2 inh inconclusive (no result: IDH1 R132H inh) | T cruzi growth-2 100.7 | T cruzi growth-3 109.1 | 3T3 cytotox inactive | NIH3T3 tox 2 49.4
Cc1noc(C)c1S(=O)(=O)N(C)C[C@@H]1OCCCC[C@@H](C)Oc2ccc(NC(=O)Nc3cccc4ccccc34)cc2C(=O)N([C@H](C)CO)C[C@H]1C	T cruzi growth-1 109, Pf Dd2 inh -82 | T cruzi growth-2 110 | T cruzi growth-3 100 | 3T3 cytotox inactive | NIH3T3 tox 2 inconclusive
C[C@@H]1CCCCO[C@@H](CN(C)Cc2ccc3c(c2)OCO3)[C@@H](C)CN([C@@H](C)CO)C(=O)c2cc(NS(=O)(=O)c3ccc(F)cc3)ccc2O1	T cruzi growth-1 114.6 (no result: IDH1 R132H inh) | T cruzi growth-2 101.8 | T cruzi growth-3 inactive | 3T3 cytotox inactive | NIH3T3 tox 2 93.6
CO[C@@H]1CN(C)C(=O)c2cc(NC(C)=O)ccc2OC[C@H](C)N(C(=O)CC2CC2)C[C@H]1C	none
CC(C)CC#Cc1ccc([C@H]2[C@H](CO)N3CCCCN(C(=O)c4ccc5c(c4)OCO5)C[C@@H]23)cc1	none (no result: IDH1 R132H inh)
CC(C)NC(=O)N(C)C[C@H]1OCCCC[C@@H](C)Oc2ccc(NC(=O)c3ccncc3)cc2C(=O)N([C@H](C)CO)C[C@@H]1C	T cruzi growth-1 96 | T cruzi growth-2 inactive | T cruzi growth-3 inactive | 3T3 cytotox inactive | NIH3T3 tox 2 inactive
CC(C)[C@H](NC(=O)[C@H](C)N(C)C)C(=O)N1CC[C@@H]2Oc3ccc(cc3)/C=C\NC(=O)[C@H](Cc3ccccc3)NC(=O)C21 (some centres not stated)	none (no result: T cruzi growth-1, Pf Dd2 inh, GASC1 inh)
C[C@H]1CCCCO[C@H](CN(C)S(=O)(=O)c2cccs2)[C@@H](C)CN([C@@H](C)CO)C(=O)c2cc(NC(=O)Nc3cccc4ccccc34)ccc2O1	none
O=C(Nc1ccc(F)cc1)N1CCCCN2[C@@H](CO)[C@H](c3ccc(-c4ccncc4)cc3)[C@@H]2C1	none (no result: IDH1 R132H inh)
COc1ccc(C#Cc2ccc3c(c2)O[C@H](CN(C)C(=O)NC2CCCCC2)[C@@H](C)CN([C@H](C)CO)S3(=O)=O)cc1	T cruzi growth-1 inconclusive | T cruzi growth-2 106.3 | T cruzi growth-3 inactive | 3T3 cytotox inactive | NIH3T3 tox 2 32.6
O=C(c1cccc(F)c1)N1CC[C@@H]2[C@@H](CO)Nc3ccc(-c4ccccc4F)cc3[C@@H]21	none (no result: IDH1 R132H inh)
O=C(Nc1cccc(F)c1)N1CCCCN2[C@H](CO)[C@@H](c3ccc(-c4ccncc4)cc3)[C@@H]2C1	T cruzi growth-1 103.0 (no result: IDH1 R132H inh) | T cruzi growth-2 113.1 | T cruzi growth-3 inactive | 3T3 cytotox 36.0 | NIH3T3 tox 2 30.8
O=C(Nc1ccc(Cl)cc1)N[C@H]1CC[C@@H](CCn2cc(-c3ccccc3F)nn2)O[C@H]1CO	T cruzi growth-1 153.5 | T cruzi growth-2 inactive | T cruzi growth-3 inactive | 3T3 cytotox inactive | NIH3T3 tox 2 40.6
O=C(C[C@H]1CC[C@@H]2[C@H](COC[C@@H](O)CN2C(=O)c2ccncc2)O1)NC1CCC1	T cruzi growth-1 97 (no result: IDH1 R132H inh) | T cruzi growth-2 inactive | T cruzi growth-3 inactive | 3T3 cytotox inactive | NIH3T3 tox 2 inactive
C[C@@H]1CCCCO[C@H](CN(C)Cc2ccc(C(F)(F)F)cc2)[C@@H](C)CN([C@H](C)CO)C(=O)c2cc(NC(=O)Nc3ccccc3)ccc2O1	T cruzi growth-1 95.7 | T cruzi growth-2 97.7 | T cruzi growth-3 111.2 | 3T3 cytotox inactive | NIH3T3 tox 2 inactive
COc1ccc(C(=O)CSc2nnc(-c3ccccc3)n2-c2ccccc2)cc1	none (no result: T cruzi growth-1, Pf Dd2 inh, GASC1 inh)
Cc1ccc([N+](=O)[O-])cc1N(CC(=O)O)S(C)(=O)=O	none (no result: T cruzi growth-1, Pf Dd2 inh, GASC1 inh)
C[C@H]1CN([C@@H](C)CO)S(=O)(=O)c2ccc(-c3ccccc3)cc2O[C@H]1CN(C)S(=O)(=O)c1ccccc1F	T cruzi growth-1 119 | T cruzi growth-2 103 | T cruzi growth-3 103 | 3T3 cytotox inactive | NIH3T3 tox 2 46
C[C@@H]1CCCCO[C@H](CN(C)Cc2ccc(C(F)(F)F)cc2)[C@H](C)CN([C@@H](C)CO)C(=O)c2cc(NC(=O)C3CCCCC3)ccc2O1	T cruzi growth-1 117.1 | T cruzi growth-2 102.2 | T cruzi growth-3 110.2 | 3T3 cytotox 57.1 | NIH3T3 tox 2 73.3
CC(Oc1ccc(F)cc1)C(=O)Nc1sc2c(c1C(N)=O)CCCC2 (configuration not stated)	none (no result: T cruzi growth-1, Pf Dd2 inh, GASC1 inh)
O=C(C[C@H]1CC[C@H]2[C@@H](COC[C@H](O)CN2Cc2cc(F)ccc2F)O1)N[C@H]1CCN(Cc2ccccc2)C1	T cruzi growth-1 124 (no result: IDH1 R132H inh) | T cruzi growth-2 106 | T cruzi growth-3 inactive | 3T3 cytotox inactive | NIH3T3 tox 2 inactive
C[C@@H]1CCCCO[C@@H](CN(C)C(=O)Nc2ccc(F)cc2)[C@@H](C)CN([C@H](C)CO)C(=O)c2cc(NC(=O)Nc3ccc4c(c3)OCO4)ccc2O1	none
COCC(=O)N1CCCCN2[C@H](CO)[C@H](c3ccc(-c4ccc(OC)cc4)cc3)[C@@H]2C1	T cruzi growth-1 103 (no result: IDH1 R132H inh) | T cruzi growth-2 inactive | T cruzi growth-3 inactive | 3T3 cytotox inactive | NIH3T3 tox 2 32
CC(Oc1ccc(Br)cc1)C(=O)NCCN1CCOCC1 (configuration not stated)	none (no result: T cruzi growth-1, Pf Dd2 inh, GASC1 inh)
O=S(=O)(NCCOc1ccccc1)c1cccc2cccc(Cl)c12	none (no result: T cruzi growth-1, Pf Dd2 inh, GASC1 inh)
CNC[C@H]1OCCCC[C@@H](C)Oc2ccc(NC(=O)Cc3ccccc3)cc2C(=O)N([C@@H](C)CO)C[C@H]1C	T cruzi growth-1 inconclusive (no result: IDH1 R132H inh) | T cruzi growth-2 inactive | T cruzi growth-3 inactive | 3T3 cytotox inactive | NIH3T3 tox 2 inactive
C[C@@H]1CCCCO[C@@H](CN(C)Cc2ccc(C(=O)O)cc2)[C@@H](C)CN([C@H](C)CO)C(=O)c2cc(NC(=O)C3CCCCC3)ccc2O1	none
Cc1ccc2nsnc2c1NC(=O)COc1ccc([N+](=O)[O-])cc1	none (no result: T cruzi growth-1, Pf Dd2 inh, GASC1 inh)
Cc1sc2nc(-c3ccccc3O)[nH]c(=O)c2c1C	none (no result: T cruzi growth-1, Pf Dd2 inh, GASC1 inh)
C[C@@H]1CCCCO[C@H](CN(C)Cc2ccc(C(F)(F)F)cc2)[C@H](C)CN([C@H](C)CO)C(=O)c2cc(NC(=O)c3ccncc3)ccc2O1	T cruzi growth-1 108.7 (no result: IDH1 R132H inh) | T cruzi growth-2 105.7 | T cruzi growth-3 inactive | 3T3 cytotox inactive | NIH3T3 tox 2 72.9

Assay outcomes: PubChem, Broad Institute
